Laboratory results published in the EternaBench riboswitch data.

Test system: MS2 coat protein
Assay: apparent Kd, MS2 coat protein; higher = weaker binding; RNA-MaP array; FMN 200 µM where present
Procedure, shortened: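 Stalled E. coli RNA polymerase transcribed each design on Illumina sequencing-chip clusters. The clusters were titrated with SNAP-549-labelled MS2 coat protein, starting at 0.7 or 1.5 nM and doubling up to 3 µM, first without ligand and then with constant ligand, in 100 mM Tris-HCl pH 7.5, 80 mM KCl, 4 mM MgCl2, BSA, DTT, yeast tRNA and Tween-20. Green signal was normalised to red-channel RNA signal and to the control-cluster median Fmax. The apparent Kd is the median of filtered binding-curve fits made for each cluster.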

[1] = designed as: OFF switch for flavin mononucleotide, no ligand
[2] = ligand present: flavin mononucleotide, designed as: OFF switch for flavin mononucleotide
[3] = designed as: ON switch for flavin mononucleotide, no ligand
[4] = ligand present: flavin mononucleotide, designed as: ON switch for flavin mononucleotide

Sequence | apparent Kd [1] | apparent Kd [2] | apparent Kd [3] | apparent Kd [4]
UUUAGUUUAGGAUAUGUAGACAUUAACAUGAGGAUCACCCAUGUAGAUCCUGAAUUGGCUACAGAAGGGAGCAUUU | 290 nM | 314 nM |  | 
GUACUACAUGAGGAUCACCCAUGUCAGGAUAUGUGAAUUUCAUCAAAAGAUGAAAUUCGUAGAAGGGACAGUAC | 22.2 nM | 29.4 nM |  | 
GGGCGACAUGAGGAUCACCCAUGUAACCAAAACGAAGGAUAUGGGCCUGAACGUCCAGGACUAGAAGGUCGGAAAC |  |  | 22 nM | 18 nM
AGUAAGAUGCAGAAGGUGUCAGCGAGAGCUACGACAUGAGGAUCACCCAUGUACUAGUGAGAGUACGAGGAUAUGCAUCUUACA |  |  | 37.3 nM | 13.9 nM
CGAAAUGAUAGAGGAUAUGUUUAACAUGAGGAUCACCCAUGUGACAUGGGAUUAAUAUAUAACUUACAGAAGGCUAUUCAAUCG | 38.7 nM | 52.1 nM |  | 
GAGGCCCAGGAAGGUAGAAUGAGCAGAAGGCAACGAAGCGUGAUCGACAUGAGGAUCACCCAUGUUGAGGAUAUGCGCCUCCAC | 63.1 nM | 178 nM |  | 
UAGGGCUUGGGCAGAAGGGUUACAUGAGGAUCACCCAUGUACAGAAGGAGAGCCUUGGGAAAGCUCUAGGAUAUGUCUAUGGGU | 9.93 nM | 6.66 nM |  | 
CAGGUCUGAGGAUAUCCAUCUUCAUACAUGAGGAUCACCCAUGUUUACCUUUGGGUUUUUGGAGAAGGCAGUUUUU | 188 nM | 243 nM |  | 
AUAAUGAGAGGAUAUACAUGAGGAUCACCCAUGUUUUUAUCACGUCGUGCUCCAUUACGUAGAAGGCUCAUUUA | 36.3 nM | 53.7 nM |  | 
UUGUGCUUAGAGAAGGUUCAAACUACAUAUUGCGCACAUGAGGAUCACCCAUGUUGGUGAAUAAGAAAGGAUAUUUGACUGUAC | 118 nM | 85.2 nM |  | 
CACCGUUAGUGAGGAUAUCUUACAUGAGGAUCACCCAUGUAAUAAAUGAGAAUUUCGGAUGUAUUAGAGAAGGCACAAAUCGGC | 25.1 nM | 24.3 nM |  | 
AGCGUGUAAGGAUAUACGUCGGAUAGCGAAUGCUGUCCGUAGUAGAAGGUACAUGAGGAUCACCCAUGUGUCCA | 25.1 nM | 94.1 nM |  | 
UAAAUUUUAUGAUAUUAUGACAUUAGAAGGCUGUACAUGUUGAUACAUGAGGAUCACCCAUGUAUAGAGGAUAUAGACAAUUAU | 40.5 nM | 92.6 nM |  | 
UAUAUAUAGUAAGGAUAUGUAAUUGUUUUAUAAACAGAAGGUACUGACAUGAGGAUCACCCAUGUUUUAGUGUGGGCAUGUAGA | 57.4 nM | 78.8 nM |  | 
CCCUAAUAUCGAGGAUAUGUCUAGACACAUGAGGAUCACCCAUGUAUGUGUAUAGAAGGCGAUAUUAACAGCAUGUUACAUCCC |  |  | 46.2 nM | 21.7 nM
UAUAUAUAGUAAGGAUAUGUAUAUAUGUUAUAAACAGAAGGUACUGACAUGAGGAUCACCCAUGUUUUAGUGUGGGCAUGUAGA | 66.2 nM | 96 nM |  | 
GGGUUCAUCGGAGGAUAUCAUGUAAAUACAUGAGGAUCACCCAUGUCGAUGGAGACAUCGGAGAUUGAGAAGGCCGAUGUACCG |  |  | 186 nM | 9.18 nM
AAAGACAGACAUGAGGAUCACCCAUGUUAUGAAGAUACUGGGAGAAGGGCGAUUGCAAAGCAAUCGCAGGAUAUUCGUAUUGUC |  |  | 92.2 nM | 15.6 nM
GGAUAGGACAGAGGAUAUACCGAUAGGAUCUACUAUCGAACAAUCCUCACAUGAGGAUCACCCAUGUAGAAGGCUGUCCUAUCG | 23.9 nM | 274 nM |  | 

Sequence | apparent Kd [1] | apparent Kd [2] | apparent Kd [3] | apparent Kd [4]
AAGAAGAACGCAGGAUAUCUCACCCAUGUAAGAAGAGAAGGGCGACAUGAGGAUCACCCAUGUCAACAUGAGGAUCACCCAUGU | 59.6 nM | 88.9 nM |  | 
UAUUUAUUAGAGAAGGUACAUACAAUUAACAACAUACAUGAGGAUCACCCAUGUUGGUGAAUAAGUAAGGAUAUUUAAUACUUU | 31.3 nM | 17.6 nM |  | 
CGACAGUCAGGAUAUGCAAAAAAAAAAAAAAAAAAAAAAAAGCAGAAGGGACAUGAGGAUCACCCAUGUCGUCG | 59.5 nM | 45.2 nM |  | 
GCACUGGAUGUAGGAUAUCAGGACGAUAAGUCCUGAGAAGGACAUGAGGAUCACCCAUGUCUCAAAACCAGUGCAUAUAAUAUA | 13.2 nM | 19.1 nM |  | 
AAUGGCGUGAUAACGCUAAUUAAAACAUGAGGAUCACCCAUGUAGGAUAUCCUACCGAAAUGGUAGGAGAAGGACAAGCAAUGA | 33.4 nM | 27.7 nM |  | 
UUACUAUCACAGAAGGGUAGAUAGUAUAUAGAUGCAGGAUAUGUGACAUGAGGAUCACCCAUGUUUCACCCACAUGAGGAUCAC | 17.5 nM | 18.9 nM |  | 
ACACAUGAGGAUCACCCAUGUACUCGACACAUUCAUUGGGCACAGGAUAUACGGUGAAGUCUUUCGUAGAAGGGUGCUAGUGUG |  |  | 84 nM | 18.4 nM
GUCAUUAAACAGAAGGUGUUGUACAUGAGGAUCACCCAUGUUUAUCUAAUUAAAUUUGUAAUUAACAAGGAUAUGUACUAAUCG |  |  | 231 nM | 131 nM
GAAAACGCAGAGGAUAUUUCAGAUCAAAGCUGCAAAGAAGGCUGCACAUGAGGAUCACCCAUGUGGUCUUUAAA | 19.3 nM | 202 nM |  | 
UGCAUGUAAGGAUAUGCAUCCGCCGACGUCCCGGCGGCACAGCAGAAGGUACAUGAGGAUCACCCAUGUGUCCC | 28.8 nM | 155 nM |  | 
CGCUACGUUUCGUAGCAGUGUCAUCGAGAAGGCCCUGACAUGAGGAUCACCCAUGUUGUUACAUGGGAGGAUAUCGAUGAUACA |  |  | 12.8 nM | 4.99 nM
AACCUAAAACAGAAGGCCAGCUACAUGAGGAUCACCCAUGUCGAAUCAUGGAGGAUAUGUUGUAAUUUACUCGCAGAUGAGUGC |  |  |  | 5.92 nM
GGUCAACAUGAGGAUCACCCAUGUAAGCCAAGGCAAGGAUAUGGGUAUAGGGUACUAGGGUUAGAAGGUGCCAAUA |  |  | 144 nM | 182 nM
GGUCGUCACAUUUACAUGAGGAUCACCCAUGUCGAAAGACAUGAGGAUAUGCUACCUAAUUGGUAGCAGAAGGCAUGGACGACC |  |  | 455 nM | 234 nM
CGGGCAUAUCGAGGAUAUAAGUCUAGGACAUGAGGAUCACCCAUGUAUGUCUUAGAAGGCGAUAUGCCCAGCCUGUUACAGGCA |  |  | 30 nM | 6.01 nM
AGCUAGUCAGGAUAUACGUACAUGUCAUUAGACGUGAAGGGACAUGAGGAUCACCCAUGUAGAAGGGACUAGCU | 37.6 nM | 139 nM |  | 
GGAUAGGACAGAGGAUAUACGCGCUAGAGAUACUAGCAAAAUUUCCUCACAUGAGGAUCACCCAUGUAGAAGGCUGUCCUAUCG | 20.1 nM | 580 nM |  | 
GCUUGAGCAGGAUAUACAUGAGGAUCACCCAUGUUGAGCUUGAGGAUCUUCGAGUUCGGUAGAAGGGUUCGAGU | 22.1 nM | 59.5 nM |  | 
UCAAGUAUGUAGGAUAUCGAUGUCCUUGGACAUCGAGAAGGACGUACAUGAGGAUCACCCAUGUAACUUGCAUG | 219 nM | 278 nM |  | 

Sequence | apparent Kd [1] | apparent Kd [2] | apparent Kd [3] | apparent Kd [4]
CCAUGAACAGGAUAUCUUCCUCCGAACAUGAGGAUCACCCAUGUAACUGUGUAGCAUGACAGAGAAGGGUUUAUGG | 99.5 nM | 56.7 nM |  | 
ACAUGGAAGCAGGAUAUGCUUGUAUAAUUGUUUGCAGAAGGGCUAACAUGAGGAUCACCCAUGUAAGAGGUCUA | 16.2 nM | 25.8 nM |  | 
AGUAACAGAGGAUAUACUGUUUUAUGUGUUUAUUAUUUUGAACAUGAGGAUCACCCAUGUAGAAGGCUGAAUAA |  | 21.9 nM |  | 
UCGACCAGCGCCGCUCGAACAUGAGGAUCACCCAUGUACUCCAGAAGGCCGCCCAAGUACGGAGUGGAGGAUAUGGAGGUUCUC |  |  | 39.5 nM | 25.4 nM
GUAGAGUAGUGAGGAUAUACGAGUACGAUAGUACGGCGAUCCAAUAAUACAUGAGGAUCACCCAUGUAGAAGGCACUUCUCUAC | 8.53 nM | 98.7 nM |  | 
GGAUAGGACAGAGGAUAUACGUGCUAGAGAUACGAGCAAAAUUUCCUCACAUGAGGAUCACCCAUGUAGAAGGCUGUCCUAUCG | 32.5 nM | 578 nM |  | 
CGUACCAUGUAGAAGGCAUAUCUCAAAGAGAUAUGAGGAUAUACAUGAGGAUCACCCAUGUAAAUGUACUCCAGGAAACUGGAA | 47.8 nM | 222 nM |  | 
GCAAUAGCAUGAGGAUAUGUUGGAGUUUAGACAGCAGAAGGCAUGUCAUAAGACAUGAGGAUCACCCAUGUAAUUACAAUAGCA |  |  | 32.7 nM | 12.1 nM
GCCUUAUCCGUCAGGAUAUACAUUUUUUUGUUGUUGUAGAAGGGACAUGAGGAUCACCCAUGUACAUUACAUUG | 21.5 nM | 25.1 nM |  | 
ACAUUCUUUCGAGGAUAUCGGUGAUUAAUUUUACGAGAAGGCGAUUUAAGAUAUAAUAUUUUAGACAUGAGGAUCACCCAUGUA |  |  | 26.1 nM | 24.1 nM
UCUGCCGCCGUGAGGAUAUGCCCGCGCGCCCGCGGGCAGAAGGCACAUGAGGAUCACCCAUGUCCCGCGGCUUU | 15.1 nM | 39.5 nM |  | 
AUAAAUGAUGAGGAUAUCACUAGCGAUAGCUAGUGAGAAGGCAUCACAUGAGGAUCACCCAUGUGCUCCAAUAA | 115 nM | 486 nM |  | 
UGUUCUAUGUAGAAGGCCCAUAUCUGUUUUUAGGGAGGAUAUACAUGAGGAUCACCCAUGUGUAGAGCUGGUGGACUGGUCAGC | 13.7 nM | 40.1 nM |  | 
ACAUGAGGAUCACCCAUGUACAUGGGUUUAAUUGUGUGUUACGAGGAUAUGUAUUUGAAUUUACAACAGAAGGUGUAUUACUGU | 811 nM | 610 nM |  | 
GUGGUCAGACAUGAGGAUCACCCAUGUGGAAUAAAUAACACACAGGAUAUCAAAUAUAAAAUAUAUGAGAAGGGUGGAUUGGUG |  |  |  | 224 nM
UACAGCGUAGAUAAUAAUGAUUACAUGAGGAUCACCCAUGUAUAGGAUAUGCAGUGGAAUACACUGCAGAAGGAUACAUCGCUG | 17 nM | 37 nM |  | 
AUAUAGAUGGUCAGGAUAUGCUAGUGGUAACAGUAGCAGAAGGGACAUGAGGAUCACCCAUGUGGAUACUGCUC | 23.9 nM | 93.6 nM |  | 
AGUUUUUAUGUCAGGAUAUCAGUAGGUCUCCCGGAUGAGAAGGGACAUGAGGAUCACCCAUGUAACCAAAGAGC | 15.6 nM | 18.5 nM |  | 
